The source made the active and inactive calls. No cut-off for these calls is given here.
Experiments:
[1] = Chemical stability of the compound assessed as compound hydrolysis at 50 uM in HEPES buffer incubated for 12 hrs at pH 7.5 at 37 degC by UV-visible spectrometry; assay type: physicochemical; conditions: pH 7.5, 12 h
Summary of the method: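 Hydrolysis followed by UV−vis spectrometry after incubation for 12 h at pH 7.5 and 37 °C.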

[2] = Chemical stability of the compound assessed as compound hydrolysis at 50 uM in Opti-Mem solution incubated for 12 hrs at pH 7.5 at 37 degC by UV-visible spectrometry; assay type: physicochemical; conditions: buffer, pH 7.5, 12 h
U2OS [3] = assay: Activation of p53 in human U2OS cells expressing EGFP assessed as increase of EGFP expression at 2.5 uM after 48 hrs relative to Nutlin-3; assay type: cell-based
Summary of the method: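 U2OS-pLV cells carrying an integrated p53-responsive EGFP reporter; compounds at 2.5 μM for 48 h. Read-out is the percentage of EGFP-positive cells, counted by high-content screening. The value is the ratio to the response with Nutlin-3, which is set as 1.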

U2OS [4] = assay: Cytotoxicity against human U2OS cells expressing p53 assessed as number of cells by Hoechst stain staining relative to Nutlin-3; assay type: functional
Summary of the method: (§1)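 p53+ and p53− cells treated, then Hoechst-stained; surviving cells counted. The value is the ratio of compound effect to Nutlin-3 effect, which is set as 1.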

U2OS [5] = assay: Cytotoxicity against human p53 deficient U2OS cells assessed as number of cells by Hoechst stain staining relative to Nutlin-3; assay type: functional; summary of the method: as §1
U2OS [6] = assay: Activation of p53 in human U2OS cells assessed as increase of MDM2 expression at 2.5 uM after 12 hrs by Western blotting; assay type: cell-based
U2OS [7] = assay: Activation of p53 in human U2OS cells assessed as increase of MDM2 expression at 0.5 uM after 12 hrs by Western blotting; assay type: cell-based
[8] = target: Cellular tumor antigen p53 (Homo sapiens) (UniProt P04637); assay: Stabilization of p53 in human U2OS cells assessed as intracellular p53 level at 0.5 uM after 12 hrs by Western blotting; assay type: cell-based
Chain of Cellular tumor antigen p53 (Homo sapiens) (P04637 whole entry, looked up): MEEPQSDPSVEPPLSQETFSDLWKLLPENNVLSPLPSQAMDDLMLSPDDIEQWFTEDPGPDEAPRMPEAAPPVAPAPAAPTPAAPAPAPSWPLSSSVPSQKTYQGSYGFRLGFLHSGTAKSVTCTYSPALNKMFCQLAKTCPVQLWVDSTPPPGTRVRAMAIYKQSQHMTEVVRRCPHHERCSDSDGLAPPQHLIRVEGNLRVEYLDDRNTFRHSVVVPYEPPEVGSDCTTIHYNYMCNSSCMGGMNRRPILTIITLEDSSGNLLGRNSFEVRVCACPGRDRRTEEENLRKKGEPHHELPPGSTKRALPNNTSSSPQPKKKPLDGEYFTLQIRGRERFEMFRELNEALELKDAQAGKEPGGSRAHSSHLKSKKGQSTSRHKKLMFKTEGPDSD

| SMILES | Ratio (U2OS [3]) | Ratio (U2OS [4]) | Ratio (U2OS [5]) | also measured |
| --- | --- | --- | --- | --- |
| O=C1C(=O)N(CN2CCN(c3ccccc3)CC2)c2ccccc21 |  |  |  | Stability [1]: Unstable; Stability [2]: Unstable |
| O=C(NCc1ccccc1)c1ccc(/N=C2\C(=O)N(CN3CCC(Cc4ccccc4)CC3)c3ccccc32)cc1 | 4.9 | 0.14 | 0.32 |  |
| O=C1Nc2ccccc2/C1=N/c1ccc(C(=O)NCc2ccccc2)cc1 |  |  |  | Stability [1]: Unstable; Stability [2]: Unstable |
| O=C(NCc1ccccc1)c1ccc(/N=C2\C(=O)N(CN3CCN(Cc4ccccc4)CC3)c3ccccc32)cc1 | 4.2 | 0.1 | 0.19 |  |
| O=C(NCc1ccccc1)c1ccc(/N=C2\C(=O)N(CN3CCN(c4ccccc4F)CC3)c3ccccc32)cc1 | 3.6 | 0.11 | 0.24 |  |
| C[C@H](NC(=O)c1ccc(/N=C2\C(=O)N(CN3CCN(Cc4ccccc4)CC3)c3ccccc32)cc1)c1ccccc1 | 8.7 | 0.04 | 0.27 |  |
| O=C(NCc1ccccc1)c1ccc(/N=C2\C(=O)N(CN3CCN(c4ccccc4)CC3)c3ccccc32)cc1 | 3.9 | 0.22 | 0.4 | Activity (U2OS [6]): inactive |
| COc1cccc2c1C(=O)c1c(O)c3c(c(O)c1C2=O)C[C@@](O)(C(=O)CO)C[C@@H]3O[C@H]1C[C@H](N)[C@H](O)[C@H](C)O1 |  |  |  | Activity (U2OS [7]): inactive; Activity [8]: Active |
| COc1ccc(C2=N[C@@H](c3ccc(Cl)cc3)[C@@H](c3ccc(Cl)cc3)N2C(=O)N2CCNC(=O)C2)c(OC(C)C)c1 |  |  |  | Activity (U2OS [6]): inactive |
| CN(Cc1ccccc1)CN1C(=O)/C(=N\c2ccc(C(=O)NCc3ccccc3)cc2)c2ccccc21 | 3.1 | 0.14 | 0.41 |  |

— ChEMBL document CHEMBL3621156, “Discovery of Novel Isatin-Based p53 Inducers” (ACS Med Chem Lett, 2015)
